Assay results: the M2OR odorant receptor database

Experiments:
Settings in all cases: stereoisomer not certain
UniProt Q8VGC6 = target: T1, UniProt Q8VGC6
T1 sequence (whole entry): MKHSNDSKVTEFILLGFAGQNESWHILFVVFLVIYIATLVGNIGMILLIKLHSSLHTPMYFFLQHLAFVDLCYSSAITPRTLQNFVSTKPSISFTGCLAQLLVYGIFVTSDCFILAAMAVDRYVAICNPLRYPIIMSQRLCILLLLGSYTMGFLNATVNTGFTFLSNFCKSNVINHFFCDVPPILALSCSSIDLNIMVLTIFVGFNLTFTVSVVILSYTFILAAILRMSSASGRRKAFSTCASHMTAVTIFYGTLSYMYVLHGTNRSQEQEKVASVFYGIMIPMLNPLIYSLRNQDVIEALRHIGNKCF
Method in brief: (§1)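 Each entry records the cell line, G-protein, co-transfected protein and tags used. Methods varied with the source, often transient luciferase assays in mammalian cell lines. A receptor–molecule pair is called responsive (active) if the original authors judged its signal statistically different from baseline and non-responsive (inactive) otherwise.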

UniProt Q8VGD7 = target: T2, UniProt Q8VGD7
T2 sequence (whole entry): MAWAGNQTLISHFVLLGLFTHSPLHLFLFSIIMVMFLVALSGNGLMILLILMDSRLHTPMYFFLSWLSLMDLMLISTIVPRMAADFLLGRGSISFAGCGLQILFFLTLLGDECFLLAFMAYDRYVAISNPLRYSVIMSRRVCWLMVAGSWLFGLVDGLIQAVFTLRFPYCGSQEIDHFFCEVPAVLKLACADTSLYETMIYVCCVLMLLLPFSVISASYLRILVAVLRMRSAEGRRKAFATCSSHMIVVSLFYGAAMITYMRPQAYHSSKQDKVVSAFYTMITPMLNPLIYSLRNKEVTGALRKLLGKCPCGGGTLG
Method in brief: as §1

UniProt Q8VGH1 = target: T3, UniProt Q8VGH1
T3 sequence (whole entry): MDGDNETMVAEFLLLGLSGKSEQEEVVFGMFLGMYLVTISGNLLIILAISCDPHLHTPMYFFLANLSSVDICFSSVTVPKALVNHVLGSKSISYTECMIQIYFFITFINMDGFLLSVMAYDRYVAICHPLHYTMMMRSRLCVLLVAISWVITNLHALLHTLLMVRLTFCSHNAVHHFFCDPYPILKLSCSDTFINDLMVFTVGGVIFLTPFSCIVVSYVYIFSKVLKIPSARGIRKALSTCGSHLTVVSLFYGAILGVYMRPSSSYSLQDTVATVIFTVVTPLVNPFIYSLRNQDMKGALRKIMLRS
Method in brief: as §1

UniProt Q8VGJ1 = target: T4, UniProt Q8VGJ1
T4 sequence (whole entry): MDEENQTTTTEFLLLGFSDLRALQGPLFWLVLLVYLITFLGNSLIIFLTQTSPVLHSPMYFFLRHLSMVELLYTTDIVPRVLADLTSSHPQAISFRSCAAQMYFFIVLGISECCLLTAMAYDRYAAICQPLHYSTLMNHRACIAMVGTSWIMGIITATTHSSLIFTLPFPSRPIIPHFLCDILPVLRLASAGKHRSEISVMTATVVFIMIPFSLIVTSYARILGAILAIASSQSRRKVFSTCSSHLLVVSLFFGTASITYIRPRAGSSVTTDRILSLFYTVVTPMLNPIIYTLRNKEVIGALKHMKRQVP
Method in brief: as §1

UniProt Q8VGJ3 = target: T5, UniProt Q8VGJ3
T5 sequence (whole entry): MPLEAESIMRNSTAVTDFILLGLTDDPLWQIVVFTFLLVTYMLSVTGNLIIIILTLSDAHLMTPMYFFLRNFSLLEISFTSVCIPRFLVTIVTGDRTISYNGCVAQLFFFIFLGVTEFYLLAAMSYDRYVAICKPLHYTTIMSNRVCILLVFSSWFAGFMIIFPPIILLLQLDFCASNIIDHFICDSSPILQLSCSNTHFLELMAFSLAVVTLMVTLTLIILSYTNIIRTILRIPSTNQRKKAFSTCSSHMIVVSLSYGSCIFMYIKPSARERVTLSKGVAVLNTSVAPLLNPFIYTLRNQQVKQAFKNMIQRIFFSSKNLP
Method in brief: as §1

UniProt Q8VGJ5 = target: T6, UniProt Q8VGJ5
T6 sequence (whole entry): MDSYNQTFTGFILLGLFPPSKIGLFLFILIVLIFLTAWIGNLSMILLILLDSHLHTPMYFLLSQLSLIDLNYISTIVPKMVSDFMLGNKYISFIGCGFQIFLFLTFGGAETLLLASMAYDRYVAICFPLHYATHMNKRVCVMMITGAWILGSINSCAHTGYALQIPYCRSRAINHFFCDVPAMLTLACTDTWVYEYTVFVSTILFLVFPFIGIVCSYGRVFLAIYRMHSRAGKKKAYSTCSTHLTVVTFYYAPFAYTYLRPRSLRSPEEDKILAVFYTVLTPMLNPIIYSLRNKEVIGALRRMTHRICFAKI
Method in brief: as §1

UniProt Q8VGL0 = target: T7, UniProt Q8VGL0
T7 sequence (whole entry): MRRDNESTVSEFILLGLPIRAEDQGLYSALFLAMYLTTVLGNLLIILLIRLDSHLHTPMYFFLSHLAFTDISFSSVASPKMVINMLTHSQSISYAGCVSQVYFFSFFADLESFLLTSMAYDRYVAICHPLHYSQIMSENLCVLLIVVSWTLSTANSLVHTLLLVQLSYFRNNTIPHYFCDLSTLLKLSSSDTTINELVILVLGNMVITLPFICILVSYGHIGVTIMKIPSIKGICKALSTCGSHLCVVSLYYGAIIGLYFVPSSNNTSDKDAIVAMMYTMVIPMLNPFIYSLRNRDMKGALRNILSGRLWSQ
Method in brief: as §1

UniProt Q8VGL7 = target: T8, UniProt Q8VGL7
T8 sequence (whole entry): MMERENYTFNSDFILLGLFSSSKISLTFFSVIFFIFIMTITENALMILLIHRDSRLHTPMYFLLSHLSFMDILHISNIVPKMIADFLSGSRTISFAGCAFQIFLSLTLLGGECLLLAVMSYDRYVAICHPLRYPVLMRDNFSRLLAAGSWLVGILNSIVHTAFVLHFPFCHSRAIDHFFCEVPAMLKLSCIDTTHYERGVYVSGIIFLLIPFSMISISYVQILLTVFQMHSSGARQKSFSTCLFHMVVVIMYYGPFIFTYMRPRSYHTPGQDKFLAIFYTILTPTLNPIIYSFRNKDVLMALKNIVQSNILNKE
Method in brief: as §1

UniProt Q8VGM2 = target: T9, UniProt Q8VGM2
T9 sequence (whole entry): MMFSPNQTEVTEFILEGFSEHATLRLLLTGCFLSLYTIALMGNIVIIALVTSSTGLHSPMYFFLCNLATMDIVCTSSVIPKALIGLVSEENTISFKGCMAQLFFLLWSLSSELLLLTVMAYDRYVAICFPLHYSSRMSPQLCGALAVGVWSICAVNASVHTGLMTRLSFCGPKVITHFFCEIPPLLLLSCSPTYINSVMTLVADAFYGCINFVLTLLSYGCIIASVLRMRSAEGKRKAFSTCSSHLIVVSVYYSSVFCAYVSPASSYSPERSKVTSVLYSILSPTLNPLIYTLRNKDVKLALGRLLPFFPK
Method in brief: as §1

UniProt Q8VGP6 = target: T10, UniProt Q8VGP6
T10 sequence (whole entry): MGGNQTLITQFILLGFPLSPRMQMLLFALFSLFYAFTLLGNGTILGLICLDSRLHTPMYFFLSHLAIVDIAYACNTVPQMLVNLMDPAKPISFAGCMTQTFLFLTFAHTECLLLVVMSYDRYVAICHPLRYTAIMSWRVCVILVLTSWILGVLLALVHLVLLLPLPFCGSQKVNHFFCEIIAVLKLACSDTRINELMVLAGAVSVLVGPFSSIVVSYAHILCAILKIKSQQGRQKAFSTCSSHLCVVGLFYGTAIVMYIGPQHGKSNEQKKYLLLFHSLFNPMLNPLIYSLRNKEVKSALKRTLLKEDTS
Method in brief: as §1

UniProt Q8VGQ3 = target: T11, UniProt Q8VGQ3
T11 sequence (whole entry): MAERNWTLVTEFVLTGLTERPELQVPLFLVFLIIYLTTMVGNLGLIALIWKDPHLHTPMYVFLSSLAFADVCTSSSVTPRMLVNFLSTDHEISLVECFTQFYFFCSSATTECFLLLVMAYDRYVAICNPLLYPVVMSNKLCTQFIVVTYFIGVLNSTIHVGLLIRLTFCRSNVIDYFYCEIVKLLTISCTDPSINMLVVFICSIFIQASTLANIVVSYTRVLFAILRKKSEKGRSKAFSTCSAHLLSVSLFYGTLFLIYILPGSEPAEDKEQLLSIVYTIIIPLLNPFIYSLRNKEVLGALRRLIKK
Method in brief: as §1

UniProt Q8VGT4 = target: T12, UniProt Q8VGT4
T12 sequence (whole entry): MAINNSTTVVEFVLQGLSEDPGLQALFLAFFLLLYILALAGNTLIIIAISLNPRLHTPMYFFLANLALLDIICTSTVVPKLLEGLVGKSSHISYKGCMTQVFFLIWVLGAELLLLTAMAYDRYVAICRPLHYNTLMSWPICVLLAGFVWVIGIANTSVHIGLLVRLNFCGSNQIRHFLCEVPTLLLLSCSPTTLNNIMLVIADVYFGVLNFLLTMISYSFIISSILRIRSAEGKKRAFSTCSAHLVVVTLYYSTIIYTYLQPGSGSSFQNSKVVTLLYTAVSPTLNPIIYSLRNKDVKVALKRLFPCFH
Method in brief: as §1

UniProt Q8VGU3 = target: T13, UniProt Q8VGU3
T13 sequence (whole entry): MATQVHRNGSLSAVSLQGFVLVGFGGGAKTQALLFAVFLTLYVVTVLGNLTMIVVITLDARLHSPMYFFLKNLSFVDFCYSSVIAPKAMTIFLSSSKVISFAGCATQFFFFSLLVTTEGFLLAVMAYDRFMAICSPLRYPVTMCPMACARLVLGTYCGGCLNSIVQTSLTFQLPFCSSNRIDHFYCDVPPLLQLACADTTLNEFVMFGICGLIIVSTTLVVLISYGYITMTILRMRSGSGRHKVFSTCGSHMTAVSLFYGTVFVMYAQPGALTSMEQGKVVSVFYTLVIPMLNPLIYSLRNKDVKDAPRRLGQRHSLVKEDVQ
Method in brief: as §1

UniProt Q8VGV1 = target: T14, UniProt Q8VGV1
T14 sequence (whole entry): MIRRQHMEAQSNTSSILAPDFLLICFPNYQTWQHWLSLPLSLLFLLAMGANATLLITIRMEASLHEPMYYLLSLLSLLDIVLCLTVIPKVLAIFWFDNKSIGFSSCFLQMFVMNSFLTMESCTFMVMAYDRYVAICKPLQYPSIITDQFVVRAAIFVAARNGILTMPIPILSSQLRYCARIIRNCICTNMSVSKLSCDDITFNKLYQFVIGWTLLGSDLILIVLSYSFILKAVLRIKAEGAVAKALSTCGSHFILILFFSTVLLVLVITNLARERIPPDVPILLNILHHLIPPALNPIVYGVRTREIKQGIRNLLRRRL
Method in brief: as §1

UniProt Q8VGV7 = target: T15, UniProt Q8VGV7
T15 sequence (whole entry): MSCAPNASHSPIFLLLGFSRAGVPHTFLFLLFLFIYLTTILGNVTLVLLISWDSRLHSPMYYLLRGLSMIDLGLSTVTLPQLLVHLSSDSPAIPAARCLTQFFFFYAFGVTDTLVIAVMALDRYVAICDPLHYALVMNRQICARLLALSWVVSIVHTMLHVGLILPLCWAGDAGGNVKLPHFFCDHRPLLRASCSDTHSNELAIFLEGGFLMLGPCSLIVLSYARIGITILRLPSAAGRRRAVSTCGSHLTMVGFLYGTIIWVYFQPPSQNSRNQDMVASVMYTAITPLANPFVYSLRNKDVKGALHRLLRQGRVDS
Method in brief: as §1

UniProt Q8VGX3 = target: T16, UniProt Q8VGX3
T16 sequence (whole entry): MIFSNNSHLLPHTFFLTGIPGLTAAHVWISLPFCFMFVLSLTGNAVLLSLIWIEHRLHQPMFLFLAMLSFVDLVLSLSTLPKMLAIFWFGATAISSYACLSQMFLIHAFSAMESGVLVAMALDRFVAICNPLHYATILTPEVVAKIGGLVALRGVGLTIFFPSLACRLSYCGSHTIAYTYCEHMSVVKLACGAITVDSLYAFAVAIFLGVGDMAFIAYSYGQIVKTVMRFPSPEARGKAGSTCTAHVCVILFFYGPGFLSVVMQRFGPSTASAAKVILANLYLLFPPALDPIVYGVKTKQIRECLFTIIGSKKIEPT
Method in brief: as §1

UniProt Q8VGX5 = target: T17, UniProt Q8VGX5
T17 sequence (whole entry): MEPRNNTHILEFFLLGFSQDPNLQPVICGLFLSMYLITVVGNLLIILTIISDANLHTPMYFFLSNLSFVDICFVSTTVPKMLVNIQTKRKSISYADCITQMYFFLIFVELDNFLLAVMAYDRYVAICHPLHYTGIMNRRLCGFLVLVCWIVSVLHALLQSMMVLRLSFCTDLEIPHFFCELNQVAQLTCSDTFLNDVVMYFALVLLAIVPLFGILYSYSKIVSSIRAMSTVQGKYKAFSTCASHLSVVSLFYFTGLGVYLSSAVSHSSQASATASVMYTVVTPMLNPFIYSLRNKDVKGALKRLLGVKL
Method in brief: as §1

Measured: odorant receptor agonist call

CCCC(=O)OCC
inactive: UniProt Q8VGC6

CCCCCCOC(C)=O
inactive: all assays above

CCCOC(=O)CCC
inactive: UniProt Q8VGC6

CCC(=O)O
inactive: all assays above
